Assay results: ChEMBL document CHEMBL3779792, “Anti-proliferative evaluation of monoterpene derivatives against leukemia” (Eur J Med Chem, 2016)
The source made the active and inactive calls. The rule behind the calls is not given here.

Experiments:
SEM cells [1] = assay: Induction of apoptosis in human SEM cells assessed as late apoptotic cells at 8 uM measured after 24 hrs by annexin V-propidium iodide staining based flow cytometric analysis (reference value: 7.2%); format: functional
Outline: (§1)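 SEM and Nalm06 cells were treated for 24 hr, then stained with fluorochrome-labeled Annexin V and propidium iodide for flow cytometry. Quadrants were scored as viable, early apoptotic, late apoptotic (Q2) and necrotic. DMSO was the negative control and 1 µM staurosporine the positive control. Representative of 3 independent experiments.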

HepG2 = assay: Cytotoxicity against human HepG2 cells after 72 hrs by Cell-Titer Glo assay; format: functional, cell-based; settings: HepG2, 72 h
SEM cells [2] = assay: Induction of apoptosis in human SEM cells assessed as activated caspase3 levels at 8 uM after 6 hrs by immunoblot analysis; format: functional, cell-based
Outline: (§2)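 Immunoblots for activated caspase-3, activated caspase-7, and cleaved and uncleaved PARP. Cells were treated for 3, 6, 12 and 24 hr at 8.0 µM (SEM) or 4.5 µM (Nalm06). Negative controls were DMSO vehicle and an analog at 20 µM.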

SEM cells [3] = assay: Induction of apoptosis in human SEM cells assessed as uncleaved PARP levels at 8 uM after 3 to 12 hrs by immunoblot analysis; format: functional, cell-based; outline: as §2
NALM-6 [4] = assay: Induction of apoptosis in human NALM6 cells assessed as activated caspase7 level at 4.5 uM after 6 and 12 hrs by immunoblot analysis; format: functional, cell-based; outline: as §2
SEM cells [5] = assay: Induction of apoptosis in human SEM cells assessed as activated caspase7 levels at 8 uM after 6 and 12 hrs by immunoblot analysis; format: functional, cell-based; outline: as §2
NALM-6 [6] = assay: Induction of apoptosis in human NALM6 cells assessed as necrotic cells at 8.5 uM measured after 24 hrs by annexin V-propidium iodide staining based flow cytometric analysis (reference value: 0.0%); format: functional; outline: as §1
[7] = molecular target: T1, c-Jun N-terminal kinase, JNK (Homo sapiens) (UniProt P45983+P53779+P45984); assay: Induction of JNK phosphorylation in human SEM cells at 8 uM after 3 to 12 hrs by immunoblot analysis; format: cell-based
Outline: (§3)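 Immunoblot of phospho-JNK and total JNK after 3, 6, 12 and 24 hr treatment at 8.0 µM (SEM) or 4.5 µM (Nalm06), with DMSO and an analog at 20 µM as negative controls. Quantified as the phospho/total JNK ratio normalized to DMSO (set to 1.0).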

SEM cells [8] = assay: Induction of apoptosis in human SEM cells assessed as early apoptotic cells at 8 uM measured after 24 hrs by annexin V-propidium iodide staining based flow cytometric analysis (reference value: 85.3%); format: functional; outline: as §1
NALM-6 [9] = assay: Induction of apoptosis in human NALM6 cells assessed as late apoptotic cells at 8.5 uM measured after 24 hrs by annexin V-propidium iodide staining based flow cytometric analysis (reference value: 4.3%); format: functional; outline: as §1
NALM-6 [10] = assay: Induction of apoptosis in human NALM6 cells assessed as cleaved PARP level at 4.5 uM measured after 12 hrs by immunoblot analysis; format: functional, cell-based; outline: as §2
BJ = assay: Cytotoxicity against human BJ cells after 72 hrs by Cell-Titer Glo assay; format: cell-based
[11] = Cytotoxicity against human SEM cells after 72 hrs by Cell-Titer Glo assay; format: functional, cell-based
SEM cells [12] = assay: Effect on cell cycle arrest in human SEM cells assessed as accumulation at G2/M phase at 8.0 uM after 24 hrs by propidium iodide staining based flow cytometry analysis (reference value: 7.63%)
NALM-6 [13] = assay: Induction of apoptosis in human NALM6 cells assessed as cleaved PARP level at 4.5 uM measured from 3 to 6 hrs by immunoblot analysis; format: functional, cell-based; outline: as §2
Jurkat = assay: Cytotoxicity against human Jurkat cells after 72 hrs by Cell-Titer Glo assay; format: functional, cell-based
SEM cells [14] = assay: Induction of apoptosis in human SEM cells assessed as activated caspase7 levels at 8.0 uM after 6 and 12 hrs by immunoblot analysis
NALM-6 [15] = assay: Induction of apoptosis in human NALM6 cells assessed as early apoptotic cells at 8.5 uM measured after 24 hrs by annexin V-propidium iodide staining based flow cytometric analysis (reference value: 91.5%); format: functional; outline: as §1
[16] = molecular target: T1, c-Jun N-terminal kinase, JNK (Homo sapiens); assay: Induction of JNK phosphorylation in human NALM6 cells at 4.5 uM after 3 to 12 hrs by immunoblot analysis; format: cell-based; settings: NALM-6; outline: as §3
SEM cells [17] = assay: Induction of apoptosis in human SEM cells assessed as viable cells at 8 uM measured after 24 hrs by annexin V-propidium iodide staining based flow cytometric analysis (reference value: 1.5%); format: functional; settings: read-out: Activity; outline: as §1
SEM cells [18] = assay: Induction of apoptosis in human SEM cells assessed as cleaved PARP levels at 8 uM after 3, 6 and 12 hrs by immunoblot analysis; format: functional, cell-based; outline: as §2
SEM cells [19] = assay: Effect on cell cycle in human SEM cells assessed as accumulation at G0/G1 phase at 8.5 uM after 24 hrs by propidium iodide staining based flow cytometry analysis (reference value: 45.75%); format: functional
SEM cells [20] = assay: Effect on cell cycle in human SEM cells assessed as accumulation at S phase at 8.5 uM after 24 hrs by propidium iodide staining based flow cytometry analysis (reference value: 46.62%); format: functional
[21] = Cytotoxicity against human NALM6 cells after 72 hrs by Cell-Titer Glo assay; format: functional, cell-based; settings: NALM-6, 72 h
HEK293 = assay: Cytotoxicity against HEK293 cells after 72 hrs by Cell-Titer Glo assay; format: cell-based; settings: Homo sapiens, HEK293, 72 h
SEM cells [22] = assay: Induction of apoptosis in human SEM cells assessed as necrotic cells at 8 uM measured after 24 hrs by annexin V-propidium iodide staining based flow cytometric analysis (reference value: 0.0%); format: functional; outline: as §1
NALM-6 [23] = assay: Induction of apoptosis in human NALM6 cells assessed as activated caspase3 level at 4.5 uM after 12 hrs by immunoblot analysis; format: functional, cell-based; outline: as §2
Raji = assay: Cytotoxicity against human Raji cells after 72 hrs by Cell-Titer Glo assay; format: functional, cell-based

C=C[C@@](C)(/C=C/c1ccc(O)c(/C=C/C(=O)c2ccccc2)c1)CCC=C(C)C
Activity (SEM cells [1]): 81.1%
EC50 (HepG2): > 52.1 µM
Activity (SEM cells [2]): Active
Activity (SEM cells [3]): inactive
Activity (NALM-6 [4]): Active
Activity (SEM cells [5]): Active
Activity (NALM-6 [6]): 0.1%
Activity [7]: Active
Activity (SEM cells [8]): 0.9%
Activity (NALM-6 [9]): 81.2%
Activity (NALM-6 [10]): Active
EC50 (BJ): > 20 µM
EC50 [11]: 8 µM
Activity (SEM cells [12]): 8%
Activity (NALM-6 [13]): inactive
EC50 (Jurkat): > 49 µM
Activity (SEM cells [14]): Active
Activity (NALM-6 [15]): 2.5%
Activity [16]: inactive
viability at 8 µM (SEM cells [17]): 6.9%
Activity (SEM cells [18]): Active
Activity (SEM cells [19]): 36.25%
Activity (SEM cells [20]): 55.75%
EC50 [21]: 4.47 µM
EC50 (HEK293): > 7.41 µM
Activity (SEM cells [22]): 0%
Activity (NALM-6 [23]): Active
EC50 (Raji): > 26 µM
